ChEMBL document CHEMBL3779798, “Novel seleno- and thio-urea derivatives with potent in vitro activities against several cancer cell lines” (Eur J Med Chem, 2016)
Calls of active or inactive are those of the source. The rule behind the calls is not given here.

How the values were obtained:
HT-29 [1] = assay: Anticancer activity against human HT-29 cells assessed as inhibition of cell growth after 72 hrs by MTT assay; type: functional, cell-based; conditions: HT-29, 72 h
Outline: (§1)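 MTT assay at 3,000 cells/well. Cells treated with DMSO or seven concentrations from 0.5 to 50 µM for 24, 48 or 72 h. MTT added 3 h before the end point; formazan dissolved in DMSO and read at 570 and 630 nm. IC50 is the concentration giving 50% growth inhibition. Media: PANC-1, BxPC3 and 1205Lu in DMEM; DU145 and A549 in RPMI 1640; HT29, HCT116 and RKO in McCoy's 5A, all with 10% FBS and pen/strep, at 37 °C and 5% CO2.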

HCT-116 [2] = assay: Induction of apoptosis in human HCT116 cells assessed as early apoptotic cells at 5 uM after 24 hrs by annexin-V staining based flow cytometry analysis (reference value: 7.84%); type: functional
HCT-116 [3] = assay: Induction of apoptosis in human HCT116 cells assessed as necrotic cells at 1 uM after 24 hrs by annexin-V staining based flow cytometry analysis (reference value: 0.72%); type: functional
[4] = Induction of cell death in human HCT116 cells at 5 uM after 24 hrs by calcein-AM and ethidium homodimer-1 staining based flow cytometry analysis (reference value: 1.1%); type: functional, HCT-116
[5] = Anticancer activity against human DU145 cells assessed as inhibition of cell growth after 24 hrs by MTT assay; type: functional, cell-based; conditions: DU-145, 24 h; outline: as §1
HCT-116 [6] = assay: Induction of apoptosis in human HCT116 cells assessed as early apoptotic cells after 24 hrs by annexin-V staining based flow cytometry analysis; type: functional, cell-based
HCT-116 [7] = assay: Decrease in number of viable cells in human HCT116 cells at 5 uM after 24 hrs by calcein-AM and ethidium homodimer-1 staining based flow cytometry analysis (reference value: 94.9%); type: functional
[8] = Anticancer activity against human 1205 Lu cells assessed as inhibition of cell growth after 48 hrs by MTT assay; type: functional, cell-based; outline: as §1
[9] = Anticancer activity against human BxPC3 cells assessed as inhibition of cell growth after 48 hrs by MTT assay; type: functional, cell-based; conditions: BXPC-3, 48 h; outline: as §1
[10] = Anticancer activity against human PANC1 cells assessed as inhibition of cell growth after 24 hrs by MTT assay; type: functional, cell-based; conditions: PANC-1, 24 h; outline: as §1
HCT-116 [11] = assay: Decrease in pro-caspase3 level in human HCT116 cells at 0.5 to 5 uM after 24 hrs by western blot analysis; type: functional, cell-based
Outline: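 HCT116 cells (6 × 10^5/well) treated for 24 h. Whole-cell lysates made in RIPA buffer with phosphatase and protease inhibitors and PMSF, cleared at 15,000 g, resolved by SDS-PAGE and transferred to PVDF. Blots probed overnight in the cold with primary antibodies, then peroxidase-linked secondaries, and detected by ECL; β-actin antibody used.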

HCT-116 [12] = assay: Induction of apoptosis in human HCT116 cells assessed as viable cells at 2.5 uM after 24 hrs by annexin-V staining based flow cytometry analysis (reference value: 90.38%); type: functional; conditions: HCT-116, 24 h, read-out: Activity
HCT-116 [13] = assay: Induction of apoptosis in human HCT116 cells assessed as late apoptotic cells at 5 uM after 24 hrs by annexin-V staining based flow cytometry analysis (reference value: 1.06%); type: functional
HCT-116 [14] = assay: Induction of apoptosis in human HCT116 cells assessed as early apoptotic cells at 2.5 uM after 24 hrs by caspase3/7 reagent based flow cytometry (reference value: 5.18%); type: functional
HCT-116 [15] = assay: Potency index, ratio IC50 of 5-FU to IC50 of compound for anticancer activity against human HCT116 cells; type: functional
Outline: (§2)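 Colon lines (McCoy's 5A, 10% FBS, penicillin/streptomycin, 37 °C, 5% CO2) seeded at 3,000 cells/well and exposed 24, 48 or 72 h to DMSO or seven concentrations across 0.5–50 µM. MTT added 3 h before end; formazan dissolved in DMSO, absorbance read at 570 and 630 nm. IC50 (50% growth inhibition) from curve fitting; index is the 5-FU IC50 divided by the compound IC50.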

RKO [16] = assay: Potency index, ratio IC50 of 5-FU to IC50 of compound for anticancer activity against human RKO cells; type: functional; outline: as §2
HT-29 [17] = assay: Anticancer activity against human HT-29 cells assessed as inhibition of cell growth after 48 hrs by MTT assay; type: functional, cell-based; conditions: HT-29, 48 h; outline: as §1
[18] = Anticancer activity against human BxPC3 cells assessed as inhibition of cell growth after 24 hrs by MTT assay; type: functional, cell-based; conditions: BXPC-3, 24 h; outline: as §1
RKO [19] = assay: Anticancer activity against human RKO cells assessed as inhibition of cell growth after 48 hrs by MTT assay; type: functional, cell-based; outline: as §1
HCT-116 [20] = assay: Induction of apoptosis in human HCT116 cells assessed as late apoptotic cells after 24 hrs by annexin-V staining based flow cytometry analysis; type: functional, cell-based
HCT-116 [21] = assay: Induction of apoptosis in human HCT116 cells assessed as early apoptotic cells at 1 uM after 24 hrs by annexin-V staining based flow cytometry analysis (reference value: 7.84%); type: functional
HCT-116 [22] = assay: Induction of apoptosis in human HCT116 cells assessed as early apoptotic cells at 1 uM after 24 hrs by caspase3/7 reagent based flow cytometry (reference value: 5.18%); type: functional
[23] = Anticancer activity against human DU145 cells assessed as inhibition of cell growth after 48 hrs by MTT assay; type: functional, cell-based; conditions: DU-145, 48 h; outline: as §1
HCT-116 [24] = assay: Induction of apoptosis in human HCT116 cells assessed as late apoptotic cells at 2.5 uM after 24 hrs by caspase3/7 reagent based flow cytometry (reference value: 2.28%); type: functional
A549 = assay: Anticancer activity against human A549 cells assessed as inhibition of cell growth after 24 hrs by MTT assay; type: functional, cell-based; conditions: A549, 24 h; outline: as §1
HCT-116 [25] = assay: Decrease in number of viable cells in human HCT116 cells at 1 uM after 24 hrs by calcein-AM and ethidium homodimer-1 staining based flow cytometry analysis (reference value: 94.9%); type: functional
HCT-116 [26] = assay: Induction of apoptosis in human HCT116 cells assessed as necrotic cells at 1 uM after 24 hrs by caspase3/7 reagent based flow cytometry (reference value: 4.14%); type: functional
RKO [27] = assay: Anticancer activity against human RKO cells assessed as inhibition of cell growth after 72 hrs by MTT assay; type: functional, cell-based; outline: as §1
HT-29 [28] = assay: Anticancer activity against human HT-29 cells assessed as inhibition of cell growth after 24 hrs by MTT assay; type: functional, cell-based; conditions: HT-29, 24 h; outline: as §1
[29] = Anticancer activity against human BxPC3 cells assessed as inhibition of cell growth after 72 hrs by MTT assay; type: functional, cell-based; conditions: BXPC-3, 72 h; outline: as §1
HCT-116 [30] = assay: Induction of apoptosis in human HCT116 cells assessed as early apoptotic cells at 2.5 uM after 24 hrs by annexin-V staining based flow cytometry analysis (reference value: 7.84%); type: functional
[31] = Induction of cell death in human HCT116 cells at 1 uM after 24 hrs by calcein-AM and ethidium homodimer-1 staining based flow cytometry analysis (reference value: 1.1%); type: functional, HCT-116
[32] = Anticancer activity against human PANC1 cells assessed as inhibition of cell growth after 48 hrs by MTT assay; type: functional, cell-based; conditions: PANC-1, 48 h; outline: as §1
[33] = Anticancer activity against human 1205 Lu cells assessed as inhibition of cell growth after 72 hrs by MTT assay; type: functional, cell-based; outline: as §1

SMILES: Br.Br.N=C(N)[Se]Cc1nc2ccccc2nc1C[Se]C(=N)N
- IC50 (HT-29 [1]): 2.2 µM
- Activity (HCT-116 [2]): 39.02%
- Activity (HCT-116 [3]): 0.2%
- Activity [4]: 19.3%
- IC50 [5]: 2.3 µM
- Activity (HCT-116 [6]): Dose-dependent effect
- Activity (HCT-116 [7]): 73.4%
- IC50 [8]: 2.8 µM
- IC50 [9]: 2.9 µM
- IC50 [10]: 6.6 µM
- Activity (HCT-116 [11]): Active
- viability at 2.5 µM (HCT-116 [12]): 66.2%
- Activity (HCT-116 [13]): 35.68%
- Activity (HCT-116 [14]): 6.48%
- Ratio IC50 (HCT-116 [15]): >50
- Ratio IC50 (RKO [16]): >50
- IC50 (HT-29 [17]): 4.1 µM
- IC50 [18]: 3.6 µM
- IC50 (RKO [19]): 1.9 µM
- Activity (HCT-116 [20]): Dose-dependent effect
- Activity (HCT-116 [21]): 19.44%
- Activity (HCT-116 [22]): 7.18%
- IC50 [23]: 2.8 µM
- Activity (HCT-116 [24]): 5.72%
- IC50 (A549): 3 µM
- Activity (HCT-116 [25]): 96.9%
- Activity (HCT-116 [26]): 3.18%
- IC50 (RKO [27]): 2.5 µM
- IC50 (HT-29 [28]): 5 µM
- IC50 [29]: 2.2 µM
- Activity (HCT-116 [30]): 21.6%
- Activity [31]: 0.7%
- IC50 [32]: 2.9 µM
- IC50 [33]: 2.2 µM
